For series [1], the species on record is Ovis aries. Description: Agonist activity at serotonin receptor in sheep umbilical artery assessed increase of mescaline-induced contraction. Type of series: tissue-based. Summed up:
(§1)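 Serotonin-receptor agonism measured in an isolated sheep umbilical artery preparation from dose-response curves giving ED50 values. The ratio (mescaline ED50 / compound ED50) is calculated from the data within each experimental series, with mescaline run as a time control. Data are reported over n tissues with the standard error of the geometric mean.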

The species entered for series [2] is Ovis aries. Description: Potency ratio, ratio of mescaline ED50 to compound ED50 for serotonin receptor in sheep umbilical artery assessed increase of mescaline-induced contraction. Type of series: tissue-based. In a few lines:
as §1

A short description of series [3]: 1-Octanol-water partition coefficient, log P of the compound at pH 8. Type of series: physicochemical.

One may read the logD as the decadic logarithm of the distribution of all forms, ionised or not, between an organic phase and buffer at a given pH. On to `COc1cc(CCN)cc(OC)c1Br`, for which the ED50 in the series filed under Ovis aries [1] came to 1.85 ×10⁻⁷ M. In addition, in the series listed under Ovis aries [2], the Ratio ED50 turned out to be 7.57. In series [3], this compound came in with a pH-dependent lipophilicity (logD) of 2.03.

In turn, `CCCOc1c(OC)cc(CCN)cc1OC` registered an ED50 in the series filed under Ovis aries [1] of 3.8 ×10⁻⁷ M. In addition, in the series listed under Ovis aries [2], the Ratio ED50 was 3.68. Further, in series [3], the logD came out at 1.7.

`COc1cc(CCN)cc(OC)c1OC` [MESCALINE] showed an ED50 in the series filed under Ovis aries [1] of 1.4 ×10⁻⁶ M. The compound further yielded a logD in series [3] of 0.78.

Take `COc1cc(CCN)cc(OC)c1OC(C)C`: the ED50 in the series filed under Ovis aries [1] was 5 ×10⁻⁷ M. Further, the Ratio ED50 in the series listed under Ovis aries [2] was found to be 2.8. In addition, in series [3], the logD worked out at 1.52.

Turning to `CCCCOc1c(OC)cc(CCN)cc1OC`, the ED50 in the series listed under Ovis aries [1] came out at 1.1 ×10⁻⁶ M. Further, in the series filed under Ovis aries [2], the Ratio ED50 is 1.27. Further, the logD in series [3] worked out at 2.32.

`CCOc1c(OC)cc(CCN)cc1OC`: the ED50 in the series listed under Ovis aries [1] amounted to 6.8 ×10⁻⁷ M. The Ratio ED50 in the series listed under Ovis aries [2] is 2.06. The compound also displayed a logD in series [3] of 1.11.

Regarding `COc1cc(CCN)cc(OC)c1OCc1ccccc1`, the ED50 in the series filed under Ovis aries [1] was determined as 4.6 ×10⁻⁷ M. For the same compound, the Ratio ED50 in the series filed under Ovis aries [2] worked out at 3.04. In series [3], this compound displayed a logD of 2.4.

The values above are taken from ChEMBL document CHEMBL3272297, “Lipophilicity and serotonin agonist activity in a series of 4-substituted mescaline analogues” (J Med Chem, 1977).
